Converted amounts (≈) assume the structure as drawn.

MIC, CC50 (50% cell growth inhibitory concentration) and MCC data for 6 compounds are collected here from ChEMBL document CHEMBL1126074, “(+-)-carbocyclic 5'-nor-2'-deoxyguanosine and related purine derivatives: synthesis and antiviral properties” (1992).

Format in all cases: functional
Assay [1] is described as follows: Concentration required to reduce HSV-1 thymidine kinase deficient (TK-)(B2006) induced cytopathogenicity by 50% in ESM(embryonic skin muscle) cell cultures. The conditions noted are these: Homo sapiens. The essentials: (§1)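 Embryonic skin muscle (ESM) cell cultures were infected at a virus input of 100 CCID50, where 1 CCID50 is the infective dose for 50% of cultures. Endpoint: concentration reducing virus-induced cytopathogenicity by 50%.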
For orientation: Damage to the host cells serves as the signal in cytopathic effect assays.

The subject of assay [2] is HEL. Nature of the assay: Concentration required to reduce VZV-07/1-TK- plaque formation by 50% in human embryonic lung (HEL) cell cultures.
Assay [3] relates to HEL. Nature of the assay: Concentration required to reduce varicella zoster virus(VZV)OKA plaque formation by 50% at 20 plaque forming units(PFU) in human embryonic lung (HEL) cell cultures.
The nature of assay [4]: Concentration required to reduce HSV-2(G) induced cytopathogenicity by 50% in ESM(embryonic skin muscle) cell cultures. The conditions noted are these: Homo sapiens. Summed up:
as §1

For assay [5], the system named is HEL. Nature of the assay: Concentration required to reduce varicella zoster virus (VZV)YS-TK-PFU plaque formation by 50% in human embryonic lung (HEL) cell cultures.
The subject of assay [6] is HEL. Nature of the assay: Concentration required to reduce VZV-YS/R-TK- plaque formation by 50% in human embryonic lung (HEL) cell cultures.
The test system of assay [7] is HEL. Briefly: Concentration required to reduce human embryonic lung (HEL) cell growth by 50%. The conditions noted are these: read-out: MCC.
Assay [8] can be described thus: Concentration required to reduce vesicular stomatitis virus(VSV) induced cytopathogenicity by 50% in ESM(embryonic skin muscle) cell cultures. The conditions noted are these: Homo sapiens. The essentials: as §1
Assay [9] can be described thus: Concentration required to reduce HSV-1 thymidine kinase deficient (TK-)(VMW 1837) induced cytopathogenicity in by 50% ESM(embryonic skin muscle) cell cultures. The conditions noted are these: Homo sapiens. Summed up: as §1
Assay [10] can be described thus: Concentration required to reduce HSV-1(KOS) induced cytopathogenicity by 50% in ESM(embryonic skin muscle) cell cultures. The conditions noted are these: Homo sapiens. The essentials: as §1
Assay [11] has as its system HEL. Nature of the assay: Concentration required to reduce CMV (Davis) plaque formation by 50% at 100 plaque forming units(PFU) in human embryonic lung (HEL) cell cultures. The essentials: (§2)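 Human embryonic lung (HEL) cell cultures were infected with 20 or 100 plaque forming units of CMV, as specified per column. Endpoint: concentration reducing plaque formation by 50%.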

A short description of assay [12]: Concentration required to cause a microscopically detectable alteration of normal ESM cell morphology. The conditions noted are these: Homo sapiens.
Assay [13] relates to HEL. Nature of the assay: Concentration required to reduce CMV(AD-169) plaque formation by 50% in human embryonic lung (HEL) cell cultures. Summed up: as §2
Assay [14] is described as follows: Concentration required to reduce vaccinia virus(VV) induced cytopathogenicity by 50% in ESM(embryonic skin muscle) cell cultures. The conditions noted are these: Homo sapiens. Summed up:
as §1

The subject of assay [15] is HEL. Nature of the assay: Concentration required to reduce CMV(Davis) plaque formation by 50% at 20 plaque forming units(PFU) in human embryonic lung (HEL) cell cultures. Summed up:
as §2

As for `Nc1ncnc2c1ncn2[C@H]1C[C@@H](O)[C@@H](O)C1`, the MIC in assay [1] is 70 µg/mL (≈ 298 µM); in the assay on HEL [2] it was 24 µg/mL (≈ 102 µM); against HEL [3], 24 µg/mL (≈ 102 µM); in assay [4] it was > 200 µg/mL; against HEL [5] it was 25 µg/mL (≈ 106 µM); with HEL [6], 47 µg/mL (≈ 200 µM). The MIC was > 200 µg/mL in [8]; 100 µg/mL (≈ 425 µM) in assay [9]; > 200 µg/mL in assay [10]; 200 µg/mL (≈ 850 µM) in the assay with HEL [11]; 200 µg/mL (≈ 850 µM) against HEL [13]; > 100 µg/mL in assay [14]. The compound also gave an MIC against HEL [15] of 200 µg/mL (≈ 850 µM). Moreover, in the assay with HEL [7], the CC50 (50% cell growth inhibitory concentration) was determined as 110 µg/mL (≈ 468 µM). The MCC in assay [12] is > 400 µg/mL.
On to `Nc1nc(O)c2ncn([C@H]3C[C@@H](O)[C@@H](O)C3)c2n1`, for which the MIC is 300 µg/mL (≈ 1190 µM) in assay [1]; 164 µg/mL (≈ 653 µM) with HEL [2]; 90 µg/mL (≈ 358 µM) with HEL [3]; 300 µg/mL (≈ 1190 µM) in [4]; 91 µg/mL (≈ 362 µM) in the assay on HEL [5]; 192 µg/mL (≈ 764 µM) in the assay with HEL [6]. The MIC in [8] is > 400 µg/mL; in [9], 150 µg/mL (≈ 597 µM); in assay [10] it was 300 µg/mL (≈ 1190 µM); in the assay with HEL [11], 250 µg/mL (≈ 995 µM); in the assay with HEL [13] it was 250 µg/mL (≈ 995 µM); in assay [14], 300 µg/mL (≈ 1190 µM). In addition, the MIC in the assay on HEL [15] was 270 µg/mL (≈ 1070 µM). Also, the CC50 (50% cell growth inhibitory concentration) in the assay on HEL [7] turned out to be 196 µg/mL (≈ 780 µM). In addition, in assay [12], the MCC is > 400 µg/mL.
Turning to `Nc1nc(N)c2ncn([C@H]3C[C@@H](O)[C@@H](O)C3)c2n1`, the MIC in assay [1] was found to be 100 µg/mL (≈ 400 µM); in the assay with HEL [2] it was 70 µg/mL (≈ 280 µM); with HEL [3], 70 µg/mL (≈ 280 µM); in assay [4], 200 µg/mL (≈ 799 µM); with HEL [5], 200 µg/mL (≈ 799 µM); in the assay with HEL [6] it was 89 µg/mL (≈ 356 µM). Further, the MIC in [8] was > 200 µg/mL; in [9] it was 150 µg/mL (≈ 599 µM); in assay [10], > 200 µg/mL; against HEL [11], 70 µg/mL (≈ 280 µM); in the assay with HEL [13], 70 µg/mL (≈ 280 µM); in assay [14] it was > 150 µg/mL. The compound further registered an MIC in the assay with HEL [15] of 70 µg/mL (≈ 280 µM). For the same compound, the CC50 (50% cell growth inhibitory concentration) in the assay with HEL [7] came to 139 µg/mL (≈ 555 µM). The MCC in assay [12] was > 400 µg/mL.
Turning to `O=c1[nH]c(=O)n([C@H]2C[C@H](O)[C@@H](CO)O2)cc1/C=C/Br` [BRIVUDINE], the MIC in assay [1] is 100 µg/mL (≈ 300 µM); with HEL [2] it was > 10 µg/mL; against HEL [3], 0.001 µg/mL (≈ 0.003 µM); in assay [4], 10 µg/mL (≈ 30 µM); in the assay with HEL [5], 0.0007 µg/mL (≈ 0.0021 µM); in the assay on HEL [6], > 10 µg/mL. Further, the MIC in assay [8] was > 400 µg/mL; in assay [9], 10 µg/mL (≈ 30 µM); in [10], 0.07 µg/mL (≈ 0.21 µM); in assay [14] it was 1 µg/mL (≈ 3 µM). Moreover, in assay [12], the MCC was > 400 µg/mL.
Consider `Nc1nc2c(ncn2COC(CO)CO)c(=O)[nH]1` [GANCICLOVIR], for which the values for the MIC against HEL [3], with HEL [11] and against HEL [15] were 3 µg/mL (≈ 11.8 µM), 0.3 µg/mL (≈ 1.18 µM) and 0.8 µg/mL (≈ 3.13 µM), respectively.
On to `NC(=O)c1ncn([C@@H]2O[C@H](CO)[C@@H](O)[C@H]2O)n1` [RIBAVIRIN], for which the MIC was 300 µg/mL (≈ 1230 µM) in assay [1]; > 400 µg/mL in [4]; 150 µg/mL (≈ 614 µM) in [8]; 40 µg/mL (≈ 164 µM) in assay [9]; > 400 µg/mL in [10]; 70 µg/mL (≈ 287 µM) in assay [14]. Further, in [12], the MCC was > 400 µg/mL.
